In ChEMBL document CHEMBL4270489, “Synthesis and in vitro and in vivo antitumour activity study of 11-hydroxyl esterified bergenin/cinnamic acid hybrids” (Eur J Med Chem, 2017):
Activity calls are given as the source filed them. The rule behind the calls is not given here.

Tests used:
[1] = system: PC-3; assay: Antiproliferative activity against human PC3 cells incubated for 48 to 72 hrs by MTT assay; assay type: functional, cell-based
Procedure, shortened: (§1)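 MTT assay. Cells were grown in DMEM with 10% heat-inactivated FBS at 37°C under 5% CO₂. They were seeded at 5000/well in 5% FBS DMEM for 24 h, then given compound in DMSO at 0.1, 1, 10 and 100 µmol/L for 72 h (the table footnote says 48 h). MTT was added for 4 h, formazan was dissolved in DMSO and read at 570 nm. IC₅₀ was from ≥3 independent runs; >100 μM was given if 50% inhibition was not reached.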

[2] = system: A549; assay: Antiproliferative activity against human A549 cells incubated for 48 to 72 hrs by MTT assay; assay type: functional, cell-based; procedure, shortened: as §1
[3] = system: SGC-7901; assay: Antiproliferative activity against human SGC7901 cells incubated for 48 to 72 hrs by MTT assay; assay type: functional, cell-based; procedure, shortened: as §1
[4] = system: MCF7; assay: Antiproliferative activity against human MCF7 cells incubated for 48 to 72 hrs by MTT assay; assay type: functional, cell-based; procedure, shortened: as §1
[5] = system: HepG2; assay: Antiproliferative activity against human HepG2 cells incubated for 48 to 72 hrs by MTT assay; assay type: functional, cell-based; procedure, shortened: as §1
[6] = system: Mus musculus; assay: Toxicity in Swiss mouse xenografted with human HepG2 cells assessed as reduction in body weight at 20 mg/kg, ip dosed every day for 14 days; assay type: organism-based; conditions: in vivo, 336 h
Procedure, shortened: (§2)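 Female Swiss mice (20-22 g) received 3×10⁶ HepG2 cells subcutaneously in the right flank. After 7-21 days they were randomised into groups of 6, including a saline control, and given daily intraperitoneal injections for 14 days. Body weight was recorded daily. Mice were killed on day 14, and tumour wet weight gave the % inhibition. Data are mean ± S.E.M.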

[7] = system: HepG2; assay: Antitumour activity against human HepG2 cells xenografted in Swiss mouse assessed as inhibition of tumor growth at 20 mg/kg, ip dosed every day for 14 days; assay type: functional; conditions: 336 h, read-out: TGI; procedure, shortened: as §2
[8] = system: HepG2; assay: Induction of cell cycle arrest in human HepG2 cells assessed as accumulation at G0/G1 phase at 2 umol/L incubated for 12 hrs by propidium iodide staining based flow cytometry (reference value: 64.31%); assay type: functional
[9] = system: HepG2; assay: Induction of cell cycle arrest in human HepG2 cells assessed as accumulation at S phase at 2 umol/L incubated for 12 hrs by propidium iodide staining based flow cytometry (reference value: 25.28%); assay type: functional
[10] = system: HepG2; assay: Induction of cell cycle arrest in human HepG2 cells assessed as accumulation at G2/M phase at 2 umol/L incubated for 12 hrs by propidium iodide staining based flow cytometry (reference value: 10.41%); assay type: functional
[11] = system: HepG2; assay: Induction of cell cycle arrest in human HepG2 cells assessed as accumulation at G0/G1 phase at 2 umol/L incubated for 24 hrs by propidium iodide staining based flow cytometry (reference value: 64.31%); assay type: functional
[12] = system: HepG2; assay: Induction of cell cycle arrest in human HepG2 cells assessed as accumulation at S phase at 2 umol/L incubated for 24 hrs by propidium iodide staining based flow cytometry (reference value: 25.28%); assay type: functional
[13] = system: HepG2; assay: Induction of cell cycle arrest in human HepG2 cells assessed as accumulation at G2/M phase at 2 umol/L incubated for 24 hrs by propidium iodide staining based flow cytometry (reference value: 10.41%); assay type: functional
[14] = system: HepG2; assay: Induction of apoptosis in human HepG2 cells at 1 umol/L incubated for 24 hrs by Annexin V-FITC/propidium iodide staining based flow cytometry (reference value: 1.96%); assay type: functional
[15] = system: HepG2; assay: Induction of apoptosis in human HepG2 cells at 2 umol/L incubated for 24 hrs by Annexin V-FITC/propidium iodide staining based flow cytometry (reference value: 1.96%); assay type: functional
[16] = system: HepG2; assay: Induction of apoptosis in human HepG2 cells at 4 umol/L incubated for 24 hrs by Annexin V-FITC/propidium iodide staining based flow cytometry (reference value: 1.96%); assay type: functional
[17] = system: Mus musculus; assay: Toxicity in Swiss mouse xenografted with […] assessed as increase in body weight at 15 mg/kg, ip dosed every day for 14 days; assay type: organism-based; conditions: in vivo, 336 h
Procedure, shortened: (§3)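 Female Swiss mice (20-22 g) bearing subcutaneous […] (3×10⁶ cells, right flank) were dosed intraperitoneally daily with saline, 15 or 30 mg/kg, or 5-FU 20 mg/kg (n = 6) and killed on day 14. Body weight was recorded daily. Thymus and spleen indexes were calculated as organ weight divided by final body weight. Mean ± S.E.M.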

[18] = system: Mus musculus; assay: Toxicity in Swiss mouse xenografted with […] assessed as effect on thymus index at 15 to 30 mg/kg, ip dosed every day for 14 days; assay type: organism-based; conditions: in vivo, 336 h; procedure, shortened: as §3
[19] = system: Mus musculus; assay: Toxicity in Swiss mouse xenografted with […] assessed as effect on spleen index at 15 to 30 mg/kg, ip dosed every day for 14 days; assay type: organism-based; conditions: in vivo, 336 h; procedure, shortened: as §3
[20] = system: HepG2; assay: Induction of apoptosis in human HepG2 cells assessed as reduction in pro-caspase-3 protein expression at 1 to 8 umol/L incubated for 12 to 48 hrs by Western blot analysis; assay type: functional, cell-based
Procedure, shortened: (§4)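 Western blot. HepG2 cells were seeded at 5×10⁵/well with compound in 10% FBS at 37°C: 1, 2, 4 or 8 μM for 24 h, or 4 μmol/L over a time course. The vehicle was 0.5% DMSO. Cleared lysates were quantified by BCA and run on 10% SDS-PAGE, then transferred to PVDF. Membranes were blocked in 5% milk/TBST with primary antibodies at 1:2000 at 4°C, HRP secondary at 1:2000 for 2 h, and ECL detection. GAPDH served as loading control.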

[21] = system: HepG2; assay: Induction of apoptosis in human HepG2 cells assessed as reduction in pro-caspase-9 protein expression at 1 to 8 umol/L incubated for 12 to 48 hrs by Western blot analysis; assay type: functional, cell-based; procedure, shortened: as §4
[22] = system: HepG2; assay: Induction of apoptosis in human HepG2 cells assessed as reduction in Bcl2 protein expression at 1 to 8 umol/L incubated for 12 to 48 hrs by Western blot analysis; assay type: functional, cell-based; procedure, shortened: as §4
[23] = system: HepG2; assay: Induction of apoptosis in human HepG2 cells assessed as reduction in Bcl-XL protein expression at 1 to 8 umol/L incubated for 12 to 48 hrs by Western blot analysis; assay type: functional, cell-based; procedure, shortened: as §4
[24] = system: HepG2; assay: Induction of apoptosis in human HepG2 cells assessed as reduction in Akt protein expression at 1 to 8 umol/L incubated for 12 to 48 hrs by Western blot analysis; assay type: functional, cell-based; procedure, shortened: as §4
[25] = system: HepG2; assay: Induction of apoptosis in human HepG2 cells assessed as reduction in Bcl2 protein expression by Western blot analysis; assay type: functional, cell-based; procedure, shortened: as §4
[26] = system: HepG2; assay: Induction of apoptosis in human HepG2 cells assessed as reduction in Bcl-XL protein expression by Western blot analysis; assay type: functional, cell-based; procedure, shortened: as §4
[27] = system: HepG2; assay: Induction of apoptosis in human HepG2 cells assessed as increase in Bax protein expression by Western blot analysis; assay type: functional, cell-based; procedure, shortened: as §4
[28] = system: HepG2; assay: Induction of apoptosis in human HepG2 cells incubated for 24 hrs by Annexin V-FITC/propidium iodide staining based flow cytometry (reference value: 1.96%); assay type: functional, cell-based
[29] = system: Heps (mouse); assay: Antitumour activity against murine HepS cells xenografted in Swiss mouse assessed as inhibition of tumor growth at 15 mg/kg, ip dosed every day for 14 days; conditions: 336 h, read-out: TGI
[30] = system: Heps (mouse); assay: Antitumour activity against murine HepS cells xenografted in Swiss mouse assessed as inhibition of tumor growth at 30 mg/kg, ip dosed every day for 14 days; conditions: 336 h, read-out: TGI
[31] = system: Heps (mouse); assay: Antitumour activity against murine HepS cells xenografted in Swiss mouse assessed as reduction in tumor size at 15 to 30 mg/kg, ip dosed every day for 14 days
[32] = system: HepG2; assay: Induction of apoptosis in human HepG2 cells assessed as increase in p53 protein expression at 1 to 8 umol/L incubated for 12 to 48 hrs by Western blot analysis
[33] = system: Heps (mouse); assay: Antitumour activity against murine HepS cells xenografted in Swiss mouse assessed as reduction in tumor weight at 15 to 30 mg/kg, ip dosed every day for 14 days

Structure (SMILES): COc1ccc(/C=C/C(=O)OC[C@H]2O[C@H]3c4c(cc(O)c(OC)c4O)C(=O)O[C@@H]3[C@@H](O)[C@@H]2O)cc1OC
- IC50 [1]: > 100 µM
- IC50 [2]: > 100 µM
- IC50 [3]: 58.9 µM
- IC50 [4]: > 100 µM
- IC50 [5]: 86.1 µM

Structure (SMILES): O=c1[nH]cc(F)c(=O)[nH]1 [FLUOROURACIL]
- IC50 [1]: 38.6 µM
- IC50 [2]: 10.7 µM
- IC50 [3]: 13.2 µM
- IC50 [4]: 7.67 µM
- IC50 [5]: 17.4 µM
- Activity [6]: Toxic
- inhibition in vivo at 20 mg/kg [7]: 52.2%

Structure (SMILES): COc1c(O)cc2c(c1O)[C@@H]1O[C@H](COC(=O)/C=C/c3ccc([N+](=O)[O-])cc3)[C@@H](O)[C@H](O)[C@H]1OC2=O
- IC50 [1]: > 100 µM
- IC50 [2]: > 100 µM
- IC50 [3]: > 100 µM
- IC50 [4]: > 100 µM
- IC50 [5]: > 100 µM

Structure (SMILES): COc1c(O)cc2c(c1O)[C@@H]1O[C@H](COC(=O)/C=C/c3ccc(C#N)cc3)[C@@H](O)[C@H](O)[C@H]1OC2=O
- IC50 [1]: 27 µM
- IC50 [2]: 10.7 µM
- IC50 [3]: 8.32 µM
- IC50 [4]: 7.34 µM
- IC50 [5]: 5.23 µM
- Activity [8]: 57.64%
- Activity [9]: 28.43%
- Activity [10]: 13.93%
- Activity [11]: 51.15%
- Activity [12]: 19.92%
- Activity [13]: 28.93%
- Activity [14]: 5.58%
- Activity [15]: 10.68%
- Activity [16]: 20.68%
- Activity [17]: Non-Toxic
- Activity [18]: Non-Toxic
- Activity [19]: Non-Toxic
- Activity [20]: Active
- Activity [21]: Active
- Activity [22]: Active
- Activity [23]: Active
- Activity [24]: Active
- Activity [25]: Dose-dependent effect
- Activity [26]: Dose-dependent effect
- Activity [27]: Dose-dependent effect
- Activity [28]: Dose-dependent effect
- inhibition in vivo at 15 mg/kg [29]: 45.4%
- inhibition in vivo at 30 mg/kg [30]: 61%
- Activity [31]: Dose-dependent effect
- Activity [32]: Active
- Activity [33]: Dose-dependent effect

Structure (SMILES): COc1c(O)cc2c(c1O)[C@@H]1O[C@H](COC(=O)/C=C/c3ccc(Cl)cc3)[C@@H](O)[C@H](O)[C@H]1OC2=O
- IC50 [1]: 86.5 µM
- IC50 [2]: > 100 µM
- IC50 [3]: > 100 µM
- IC50 [4]: > 100 µM
- IC50 [5]: > 100 µM

Structure (SMILES): COc1ccc(/C=C/C(=O)OC[C@H]2O[C@H]3c4c(cc(O)c(OC)c4O)C(=O)O[C@@H]3[C@@H](O)[C@@H]2O)cc1
- IC50 [1]: > 100 µM
- IC50 [2]: 26.4 µM
- IC50 [3]: 15.9 µM
- IC50 [4]: 18.7 µM
- IC50 [5]: 29.7 µM

Structure (SMILES): COc1c(O)cc2c(c1O)[C@@H]1O[C@H](COC(=O)/C=C/c3ccc(Cl)c(Cl)c3)[C@@H](O)[C@H](O)[C@H]1OC2=O
- IC50 [1]: > 100 µM
- IC50 [2]: 63.2 µM
- IC50 [3]: > 100 µM
- IC50 [4]: > 100 µM
- IC50 [5]: > 100 µM

Structure (SMILES): COc1cc(/C=C/C(=O)OC[C@H]2O[C@H]3c4c(cc(O)c(OC)c4O)C(=O)O[C@@H]3[C@@H](O)[C@@H]2O)cc(OC)c1
- IC50 [1]: 26.3 µM
- IC50 [2]: 12.3 µM
- IC50 [3]: 27.8 µM
- IC50 [4]: 6.25 µM
- IC50 [5]: 16.8 µM
